In ChEMBL document CHEMBL4270599, “Synthesis of a 3'-C-ethynyl-β-d-ribofuranose purine nucleoside library: Discovery of C7-deazapurine analogs as potent antiproliferative nucleosides” (Eur J Med Chem, 2018):

Assays:
[1] = tested on: NCI-H322M; assay: Growth inhibition of human NCI-H322M cells assessed as cell growth at 10^-6 M incubated for 48 hrs by sulforhodamine B assay relative to control; format: functional; details: read-out: Activity
[2] = tested on: SF-295; assay: Growth inhibition of human SF295 cells assessed as cell growth at 10^-7 M incubated for 48 hrs by sulforhodamine B assay relative to control; format: functional; details: SF-295, 48 h, read-out: Activity
[3] = tested on: UO-31; assay: Growth inhibition of human UO31 cells assessed as cell growth at 10^-7 M incubated for 48 hrs by sulforhodamine B assay relative to control; format: functional; details: UO-31, 48 h, read-out: Activity
[4] = tested on: SNB-75; assay: Growth inhibition of human SNB75 cells assessed as cell growth at 10^-6 M incubated for 48 hrs by sulforhodamine B assay relative to control; format: functional; details: SNB-75, 48 h, read-out: Activity
[5] = tested on: MCF7; assay: Growth inhibition of human MCF7 cells assessed as cell growth at 10^-7 M incubated for 48 hrs by sulforhodamine B assay relative to control; format: functional; details: MCF7, 48 h, read-out: Activity
[6] = tested on: MCF7; assay: Growth inhibition of human MCF7 cells assessed as cell growth at 10^-5 M incubated for 48 hrs by sulforhodamine B assay relative to control; format: functional; details: MCF7, 48 h, read-out: Activity
[7] = tested on: COLO 205; assay: Cytotoxicity against human COLO205 cells after 48 hrs by SRB assay; format: functional; details: COLO 205, 48 h; for GI50: read-out: GI50; for CC50: read-out: LC50 (the source's name); for TGI: read-out: TGI
[8] = tested on: K562; assay: Growth inhibition of human K562 cells assessed as cell growth at 10^-5 M incubated for 48 hrs by sulforhodamine B assay relative to control; format: functional; details: K562, 48 h, read-out: Activity
[9] = tested on: OVCAR-5; assay: Growth inhibition of human OVCAR5 cells assessed as cell growth at 10^-5 M incubated for 48 hrs by sulforhodamine B assay relative to control; format: functional; details: OVCAR-5, 48 h, read-out: Activity
[10] = tested on: OVCAR-4; assay: Growth inhibition of human OVCAR4 cells assessed as cell growth at 10^-5 M incubated for 48 hrs by sulforhodamine B assay relative to control; format: functional; details: OVCAR-4, 48 h, read-out: Activity
[11] = tested on: PC-3; assay: Growth inhibition of human PC3 cells assessed as cell growth at 10^-5 M incubated for 48 hrs by sulforhodamine B assay relative to control; format: functional; details: PC-3, 48 h, read-out: Activity
[12] = tested on: OVCAR-3; assay: Cytotoxicity against human OVCAR3 cells after 48 hrs by SRB assay; format: functional; details: OVCAR-3, 48 h; for GI50: read-out: GI50
[13] = tested on: A549; assay: Growth inhibition of human A549/ATCC cells assessed as cell growth at 10^-4 M incubated for 48 hrs by sulforhodamine B assay relative to control; format: functional; details: A549, 48 h, read-out: Activity
[14] = tested on: MDA-MB-231; assay: Growth inhibition of human MDA-MB-231 cells assessed as cell growth at 10^-4 M incubated for 48 hrs by sulforhodamine B assay relative to control; format: functional; details: MDA-MB-231, 48 h, read-out: Activity
[15] = tested on: U-251; assay: Cytotoxicity against human U251 cells after 48 hrs by SRB assay; format: functional; details: U-251, 48 h
[16] = tested on: SR; assay: Growth inhibition of human SR cells assessed as cell growth at 10^-8 M incubated for 48 hrs by sulforhodamine B assay relative to control; format: functional; details: read-out: Activity
[17] = tested on: PC-3; assay: Cytotoxicity against human PC3 cells after 48 hrs by SRB assay; format: functional; details: PC-3, 48 h; for GI50: read-out: GI50; for CC50: read-out: LC50 (the source's name); for TGI: read-out: TGI
[18] = tested on: 786-0; assay: Growth inhibition of human 786-0 cells assessed as cell growth at 10^-6 M incubated for 48 hrs by sulforhodamine B assay relative to control; format: functional; details: 786-0, 48 h, read-out: Activity
[19] = tested on: OVCAR-3; assay: Growth inhibition of human OVCAR3 cells assessed as cell growth at 10^-6 M incubated for 48 hrs by sulforhodamine B assay relative to control; format: functional; details: OVCAR-3, 48 h, read-out: Activity
[20] = tested on: OVCAR-4; assay: Cytotoxicity against human OVCAR4 cells after 48 hrs by SRB assay; format: functional; details: OVCAR-4, 48 h; for GI50: read-out: GI50
[21] = tested on: TK-10; assay: Growth inhibition of human TK10 cells assessed as cell growth at 10^-8 M incubated for 48 hrs by sulforhodamine B assay relative to control; format: functional; details: TK-10, 48 h, read-out: Activity
[22] = tested on: HCT-15; assay: Growth inhibition of human HCT15 cells assessed as cell growth at 10^-8 M incubated for 48 hrs by sulforhodamine B assay relative to control; format: functional; details: HCT-15, 48 h, read-out: Activity
[23] = tested on: CCRF-CEM; assay: Antiproliferative activity against human CEM cells after 72 hrs by Coulter counter method; format: functional, cell-based
Summary of the method: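 Cell count assay in 96-well microtiter plates; (5–7.5) × 10⁴ tumor cells per well plus test compound. Cells proliferated at 37 °C in humidified CO₂-controlled atmosphere, 48 h for murine leukemia L1210, 72 h for human lymphocytic CEM and cervix carcinoma HeLa. Counted by Coulter counter; IC₅₀ is the concentration that inhibits proliferation by 50%.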

[24] = tested on: A498; assay: Cytotoxicity against human A498 cells after 48 hrs by SRB assay; format: functional; details: A498, 48 h; for GI50: read-out: GI50; for CC50: read-out: LC50 (the source's name); for TGI: read-out: TGI
[25] = tested on: NCI-H23; assay: Growth inhibition of human NCI-H23 cells assessed as cell growth at 10^-7 M incubated for 48 hrs by sulforhodamine B assay relative to control; format: functional; details: NCI-H23, 48 h, read-out: Activity
[26] = tested on: OVCAR-3; assay: Growth inhibition of human OVCAR3 cells assessed as cell growth at 10^-4 M incubated for 48 hrs by sulforhodamine B assay relative to control; format: functional; details: OVCAR-3, 48 h, read-out: Activity
[27] = tested on: HCC 2998; assay: Growth inhibition of human HCC2998 cells assessed as cell growth at 10^-6 M incubated for 48 hrs by sulforhodamine B assay relative to control; format: functional; details: HCC 2998, 48 h, read-out: Activity
[28] = tested on: HOP-62; assay: Growth inhibition of human HOP62 cells assessed as cell growth at 10^-7 M incubated for 48 hrs by sulforhodamine B assay relative to control; format: functional; details: HOP-62, 48 h, read-out: Activity
[29] = tested on: SN12C; assay: Growth inhibition of human SN12C cells assessed as cell growth at 10^-8 M incubated for 48 hrs by sulforhodamine B assay relative to control; format: functional; details: read-out: Activity
[30] = tested on: K562; assay: Growth inhibition of human K562 cells assessed as cell growth at 10^-6 M incubated for 48 hrs by sulforhodamine B assay relative to control; format: functional; details: K562, 48 h, read-out: Activity
[31] = tested on: NCI-H522; assay: Cytotoxicity against human NCI-H522 cells after 48 hrs by SRB assay; format: functional; details: NCI-H522, 48 h; for GI50: read-out: GI50; for TGI: read-out: TGI
[32] = read-out: LC50 (the source's name)
[33] = read-out: pLC50 (the source's name) (converted)

For `C#C[C@@]1(O)[C@@H](CO)O[C@@H](n2cc(I)c3c(N)ncnc32)[C@@H]1O`, the growth at 1 µM [1] was 37 to 44%, the growth at 0.1 µM [2] was 63 to 76% and the growth at 0.1 µM [3] was 46 to 50%. It also gave a growth at 1 µM [4] of 27 to 39%, a growth at 0.1 µM [5] of 18 to 25% and a growth at 10 µM [6] of 1 to 5%. For the same compound, the GI50 [7] was 44.8 to 170 nM, the CC50 [7] was 4780 to 6740 nM and the TGI [7] was 393 to 1270 nM. For the same compound, the growth at 10 µM [8] was 7%, the growth at 10 µM [9] was 2 to 6% and the growth at 10 µM [10] was 9 to 13%. The growth at 10 µM [11] was 2%, the GI50 [12] was 321 to 427 nM and the CC50 [12, 32] was > 100000 nM. For the same compound, the growth at 100 µM [13] was 4 to 8%, the growth at 100 µM [14] was 11 to 12% and the GI50 ([15]; read-out: GI50) was 67.3 to 80.2 nM. The TGI ([15]; read-out: TGI) was 10200 to 100000 nM, the CC50 [15, 33] was > 100000 nM and the growth at 0.01 µM [16] was 94 to 96%. The GI50 [17] was 66.3 to 86.1 nM, the CC50 [17] was > 100000 nM and the TGI [17] was 14500 to 100000 nM. It also gave a growth at 1 µM [18] of 13 to 23%, a growth at 1 µM [19] of 24 to 33% and a GI50 [20] of 563 to 1160 nM. For the same compound, the TGI ([20]; read-out: TGI) was > 100000 nM, the CC50 [20, 33] was > 100000 nM and the TGI ([20]; read-out: pTGI (converted)) was > 100000 nM. It also gave a growth at 0.01 µM [21] of 85 to 94%, a growth at 0.01 µM [22] of 74 to 84% and an IC50 [23] of 120 nM. The GI50 [24] was 211 to 453 nM, the CC50 [24] was 4690 to 6400 nM and the TGI [24] was 1030 to 1980 nM. It also gave a growth at 0.1 µM [25] of 67 to 75%, a growth at 100 µM [26] of 1 to 2% and a growth at 1 µM [27] of 11 to 16%. It also gave a growth at 0.1 µM [28] of 72 to 75%, a growth at 0.01 µM [29] of 85 to 90% and a growth at 1 µM [30] of 17 to 22%. For the same compound, the GI50 [31] was 64.8 to 152 nM, the CC50 [31, 32] was > 100000 nM and the TGI [31] was 516 to 698 nM.
In the case of `C#C[C@@]1(O)[C@@H](CO)O[C@@H](n2cc(Cl)c3c(N)ncnc32)[C@@H]1O`, the growth at 1 µM [1] is reported as 13 to 23%, the growth at 0.1 µM [2] is reported as 66 to 77% and the growth at 0.1 µM [3] is reported as 61 to 69%. It also gave a growth at 0.1 µM [5] of 17 to 25%, a GI50 [7] of 71.2 to 157 nM and a CC50 [7] of 10000 to 40400 nM. The TGI [7] was 276 to 521 nM, the growth at 10 µM [8] was 5 to 7% and the growth at 10 µM [9] was 13 to 14%. The GI50 [12] was 228 to 237 nM, the TGI ([12]; read-out: TGI) was 1600 to 2010 nM and the CC50 [12, 33] was > 100000 nM. For the same compound, the growth at 100 µM [13] was 8 to 12%, the CC50 [15, 32] was > 100000 nM and the growth at 0.01 µM [16] was 107 to 108%. The GI50 [17] was 173 to 211 nM, the CC50 [17] was > 100000 nM and the TGI [17] was 3520 to 4540 nM. For the same compound, the growth at 1 µM [18] was 9 to 11%, the growth at 1 µM [19] was 5 to 7% and the GI50 [20] was 292 to 358 nM. The CC50 [20, 32] was > 100000 nM, the TGI ([20]; read-out: TGI) was 1980 to 5620 nM and the growth at 0.01 µM [21] was 96 to 105%. For the same compound, the growth at 0.01 µM [22] was 78 to 80%, the IC50 [23] was 12 nM and the GI50 [24] was 225 to 334 nM. It also gave a CC50 [24] of 842 to 5620 nM, a TGI [24] of 435 to 1000 nM and a growth at 0.1 µM [25] of 69 to 73%. The growth at 0.1 µM [28] was 74 to 86%, the growth at 0.01 µM [29] was 85 to 90% and the growth at 1 µM [30] was 7%. The GI50 [31] was 81.6 to 134 nM, the TGI [31] was 276 to 455 nM and the CC50 [31, 33] was > 100000 nM.
